Compound activity deposited in PubChem by Broad Institute.
dFosB act: activators of mouse delta FosB homodimer. P13346. purified delta FosB, TAMRA-CDK5 oligo fluorescence polarization; percent of positive-control signal above neutral wells. activation, % at 25 µM. actives 0.99% (n = 340,000). AID 493131;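 active = mean activation above about 17%, with every replicate also reaching it, limit read from the data, passing the limit was not always enough; inconclusive = only one of the two conditions met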
Target sequence (P13346 whole entry, looked up): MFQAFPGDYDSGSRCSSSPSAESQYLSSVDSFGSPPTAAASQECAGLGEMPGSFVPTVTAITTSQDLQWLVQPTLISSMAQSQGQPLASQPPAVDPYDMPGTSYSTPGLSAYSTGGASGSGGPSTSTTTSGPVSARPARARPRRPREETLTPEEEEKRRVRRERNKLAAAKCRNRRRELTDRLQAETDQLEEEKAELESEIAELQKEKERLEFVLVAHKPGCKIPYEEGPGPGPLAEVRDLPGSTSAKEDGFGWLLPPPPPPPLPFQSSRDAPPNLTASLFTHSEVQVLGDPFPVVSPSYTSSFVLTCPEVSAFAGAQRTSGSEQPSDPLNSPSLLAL
SR-BI uptake up: activators of SR-BI mediated HDL lipid uptake | CHO ldlA[mSR-BI] cells, DiI-HDL uptake fluorescence, 3 h; 100 = double the neutral-control signal | activation, % at 12.5 µM | actives 0.096% (n = 320,000);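 active = mean replicate activation of at least 60% and every replicate at or above 60%; inconclusive = mean or all-replicate condition met, but not both; inactive = mean below 60% and not all replicates reaching 60%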;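 note: 0% = median plate neutral-control signal and 100% = twice that signal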
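Material: SR-BI-overexpressing, LDLR-lacking CHO cells; schedule: compound exposure 3 h, 37 °C; reagent: DiI-labelled HDL at 10 µg/mL final; technique: bottom-read fluorescence, 550/595 nm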
SR-BI HDL uptake: blocks mouse SR-BI lipid uptake from DiI-HDL; Q61009; ldlA[mSR-BI] CHO cells, DiI-HDL uptake fluorescence, 3 h; inhibition, % at 12.5 µM; actives 0.96% (n = 320,000); AID 488896;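 active = mean replicate inhibition of at least 70% and a set share of replicates each scoring 70 or more; inconclusive = meets just one of the two criteria; inactive = fails both criteria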;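 note: 0% = median of neutral control wells and 100% = median of positive control wells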
CDK5 p35 inh: inhibitors of human CDK5/p35 kinase; actives 0.01% (n = 330,000); inhibition, % at 10 µM; Recombinant CDK5/p35, ADP-Glo luminescence, 60 min; Q00535+Q15078;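 active = highest replicate inhibition of at least 50% and at least 75% of replicates reaching 50%; inconclusive = only one of the two criteria met; inactive = both criteria failed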;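 note: plate controls were DMSO neutral control for no effect and GW8510 at 10 µM for full effect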
Active calls of the source: *; ? = inconclusive; / = no result given. An excerpt weighted towards active compounds, which were near 2% of everything screened.

SMILES | dFosB act | SR-BI uptake up | SR-BI HDL uptake | CDK5 p35 inh
Cc1ccc(-c2csc(NC(=O)C[n+]3cc(-c4ccc(C)cc4)n4c3CCC4)n2)cc1 | 36.7* | -25.3 | 25.3 | 0.1
O=C(Nc1ccc(Cl)c(Cl)c1)Nc1ccccc1O | -2.7 | -77.9 | 77.9* | 1.6
CCCCNC(=O)c1cc2c(-c3ccc(Cl)cc3)nn(C)c2s1 | -11.7 | -68.7 | 68.7 | 1.2
Cc1ccc2sc(N(CCCN(C)C)C(=O)c3ccc(S(=O)(=O)N4CCCCCC4)cc3)nc2c1C | -19.3 | -8.0 | 8.0 | 2.0
CC(C)c1nc(SCC(=O)Nc2c[nH]c(=O)[nH]c2=O)c2cnn(-c3ccccc3)c2n1 | 153.2* | -22.6 | 22.6 | 0.3
O=C1NC(=O)c2cc(Oc3ccc([N+](=O)[O-])cc3)ccc21 | 1.3 | 3.7 | -3.7 | 1.0
O=C(C1CCCN(Cc2ccccc2[N+](=O)[O-])C1)N1CCCCC1 (stereo not drawn) | -0.5 | / | / | 1.0
Oc1c(Cl)cc(Cl)cc1/C=N/Nc1ncc(Br)cn1 | 1.9 | -129.6 | 129.6* | -0.9
CCN(C(=O)[C@@H]1CCCN1C(=O)c1cccs1)c1nc2cc(Cl)ccc2s1 | -1.9 | -78.1 | 78.1* | 0.2
COc1cc(OC)cc(C(=O)Nc2nc(CC(=O)NCc3ccccc3OC)cs2)c1 | 4.5 | -70.0 | 70.0* | 1.6
Cc1noc(C)c1C(=O)OCC(=O)NC1CCCCC1C (stereo not drawn) | -0.6 | 0.3 | -0.3 | 1.5
CCOC(=O)/C(=N\Nc1ccccc1[N+](=O)[O-])c1csc(N)n1 | -1.2 | -77.7 | 77.7* | 0.4
O=C1CC(SC(=Nc2ccccc2)Nc2ccccc2)C(=O)N1c1ccc(Cl)cc1 (stereo not drawn) | 2.7 | -70.8 | 70.8* | -0.8
CS(=O)(=O)c1ccc(Cl)c(NC(=O)COC(=O)c2c(Cl)cccc2Cl)c1 | -13.2 | -4.3 | 4.3 | 0.2
O=C(CS(=O)(=O)Cc1ccccc1)Nc1nc2ccccc2s1 | -1.4 | 13.1 | -13.1 | -1.4
Cn1c(=O)c2c(nc(Oc3cccc(Br)c3)n2C)n(C)c1=O | -1.1 | -11.1 | 11.1 | -0.3
CCC1CCCCN1CCCNC(=O)C1CCC(=O)N1Cc1ccc(C)cc1 (stereo not drawn) | 16.2* | 15.6 | -15.6 | -1.1
O=c1cc2oc3cc(O)c(O)cc3c(-c3ccccc3[N+](=O)[O-])c-2cc1O | -2.0 | -89.6 | 89.6* | 1.8
CC(C(=O)Nc1ccccc1)N(c1cccc(Cl)c1)S(C)(=O)=O (stereo not drawn) | -7.2 | 14.6 | -14.7 | 2.1
COc1ccc(C(=O)Nc2ccc(NS(=O)(=O)c3ccccc3)cc2)cc1OC | -5.7 | -74.4 | 74.4* | -0.9
C=CCN1C(=O)C(Cc2cccc(Cl)c2)SC1=Nc1ccc(C(=O)O)cc1 (stereo not drawn) | -2.3 | 62.5* | -62.5 | -2.2
Cc1ccccc1OCC(=O)N/N=C/c1ccccn1 | -1.8 | 27.4 | -27.4 | 0.0
Cc1[nH]n(C(N)=S)c(=O)c1N=Nc1cccc([N+](=O)[O-])c1C | -3.3 | 14.2 | -14.2 | -0.1
C/C(=N\Nc1cc(C)nc(-c2ccccc2)n1)c1cccc([N+](=O)[O-])c1 | -6.0 | -76.9 | 76.9* | 0.7
COc1cccc(CN2CC(C(=O)NCc3cnn(C)c3)CCC2=O)c1 (stereo not drawn) | -2.3 | 5.3 | -5.3 | -1.0
SMILES | dFosB act | SR-BI uptake up | SR-BI HDL uptake | CDK5 p35 inh
Cc1ccc(-n2ncc3c2CC(C)(C)CC3NC(=O)CCN2CCCO2)cc1 (stereo not drawn) | -5.9 | -3.7 | 3.7 | /
Cc1cc([N+](=O)[O-])ccc1NC(=O)Nc1ccccc1F | 6.6 | -93.8 | 93.8* | -0.8
C#CCn1c(=NC(=O)c2ccccc2[N+](=O)[O-])sc2cc(S(C)(=O)=O)ccc21 | 33.4* | -28.7 | 28.7 | -0.9
CC(Nc1nc(-c2cccc(Br)c2)cs1)c1nc2cc(Cl)c(N3CCCCC3)cc2n1CCOCCO (stereo not drawn) | -0.5 | -75.4 | 75.4* | -6.6
Cc1ccc2nc(-c3ccc(NC(=O)c4ccco4)cc3)[nH]c2c1 | 42.8* | -49.6 | 49.6 | -0.5
Cc1c(C)n(C)c2ccc(C(=O)Nc3cccc4ccccc34)cc12 | -4.4 | -81.4 | 81.4* | -0.1
COc1ccc(CC(=O)Nc2ccc(-c3noc(-c4ccccc4OC)n3)cc2)cc1 | ? | -56.9 | 56.9 | 0.3
O=C1CN(C(=O)COc2ccc(F)cc2Br)c2ccccc2N1 | -10.7 | -12.7 | 12.7 | 0.7
C/C(=N\Nc1nc(C)cc(-c2ccccc2)n1)c1ccc(O)cc1 | -3.6 | -53.8 | 53.8 | -7.0
CCOC(=O)c1c(NC(=O)c2ccccc2N(C)S(=O)(=O)c2ccccc2)sc2c1CCCC2 | -1.7 | -29.0 | 29.0 | 1.2
COCCOC(=O)c1[nH]c2c(c1C)C(=O)CC(c1cccs1)C2 (stereo not drawn) | 1.8 | / | / | 0.0
CC(=O)c1cccc(NC(=O)CN2C(=O)COc3ccc(Cl)cc32)c1 | 7.1 | 8.1 | -8.1 | 10.4
